PP1 counter – PP1-alpha phosphatase inhibitors, primary screen, counter-screen for PP5 inhibitor project, biochemical, fluorescence, OMFP substrate, single point; Serine/threonine-protein phosphatase PP1-alpha catalytic subunit (Homo sapiens), P62136; purified PP1alpha; hit rate 0.9% among 320,000; inhibition, % at 6.7 µM;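 active means inhibition above the mean inhibition of all tested compounds plus 3 SD, computed separately for each screening campaign, cut at about 15% in these data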
Apaf1 inhib – inhibitors of human Apaf-1 apoptosome, primary screen, biochemical, DEVD-Rh110 fluorescence, uHTS; hit rate 0.71% among 330,000; inhibition, % at 20 µM; Apoptotic protease-activating factor 1 (Homo sapiens), O14727; reconstituted apoptosome caspase-3 activity; active means inhibition of at least 40% at 20 µM;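 further: plate controls were DMSO wells for no effect and DEVD-CHO caspase inhibitor wells for full effect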
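Material: reconstituted apoptosome with Apaf-1, cytochrome c, caspase-9, procaspase-3, dATP. Technique: Rh110 fluorescence intensity. Buffer or medium: pH 7.5 Hepes buffer with CHAPS, BSA, DTT. Times: 30 min plus 50 min, RT.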
PP5 primary – PP5 phosphatase inhibitors, primary screen, biochemical, fluorescence | Serine/threonine-protein phosphatase 5 (Homo sapiens), P53041 | purified PP5c, OMFP substrate fluorescence | inhibition, % at 6.7 µM | hit rate 0.18% among 320,000 | AID 1987, 2009;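 active means inhibition above the campaign's mean inhibition across all tested compounds plus 3 SD, cut at about 9.5% in these data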;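 further: 0% = DMSO only and 100% = 100 µM cantharidin control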
GSTO1 counter – inhibitors of recombinant GSTO1, primary screen, counter-screen for RBBP9 inhibitor project, biochemical, fluorescence polarization; Glutathione S-transferase omega-1 (Homo sapiens), P78417; activity-based probe fluorescence polarization; inhibition, % at 5.96 µM; hit rate 1.1% among 300,000; AID 1974, 2009;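 active means inhibition above the campaign mean inhibition plus 3 SD, cut at about 35% in these data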;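 further: 0% = GSTO1-1 with DMSO and 100% = wells lacking GSTO1-1 enzyme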
Target sequence (P78417 whole entry, looked up): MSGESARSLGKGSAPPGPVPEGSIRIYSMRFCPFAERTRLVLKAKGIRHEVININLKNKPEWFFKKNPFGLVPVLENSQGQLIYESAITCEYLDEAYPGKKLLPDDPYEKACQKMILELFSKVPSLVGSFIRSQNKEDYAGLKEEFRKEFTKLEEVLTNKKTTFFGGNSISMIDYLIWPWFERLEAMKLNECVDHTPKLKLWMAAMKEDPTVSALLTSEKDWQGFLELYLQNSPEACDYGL
TDP2 inh – human TDP2 enzyme inhibitors, primary screen, biochemical, epi absorbance, recombinant enzyme | T5PNP hydrolysis, p-nitrophenol absorbance 415 nm | inhibition, % at 12.8 µM | hit rate 0.34% among 370,000 | AID 720702, 2013;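 active means inhibition above the mean of all tested compounds plus 3 SD, set per campaign, cut at about 25% in these data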;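 further: 0% = DMSO with enzyme and 100% = buffer with substrate but no TDP2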
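Material: recombinant human TDP2; quantity: TDP2 enzyme at 120 nM final; medium: Tris-HCl pH 7.5 with MgCl2; compound: single concentration, 12.8 µM nominal, with 1% DMSO; incubation: 2 h enzyme incubation at 37 °C; signal: epi absorbance; measure: percent inhibition; benchmarks: high control without enzyme, low control DMSO plus TDP2; repeats: singlicate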
An asterisk follows results filed as active. This is a sample that favours compounds with a hit; in the whole collection about 2.1% have one here.

Results for COc1ccc(NC(=O)N(C)C[C@@H]2OCc3cnnn3CCCC(=O)N([C@@H](C)CO)C[C@@H]2C)cc1 ?
TDP2 inh: -3

What do the screens show for `CC1=C(C(=O)N2CCCCCC2)CC(CC(=O)NC(c2ccccc2)c2ccccc2)C(=O)N1Cc1ccccc1` (centres undefined)?
TDP2 inh: -8

How did C[C@H]1[C@H](N(Cc2cccs2)Cc2cccs2)CC[C@@]23CCCN2C(=O)CCC[C@@H]13 do in these assays?
TDP2 inh: -9

How did CN(C)c1cccc(/C=C2\CC3(OC(=O)c4ccccc4)CCCN2C3)c1 (centres undefined) do in these assays?
TDP2 inh: -2

What do the screens show for `COc1ccc(CCn2c(C3CCCCC3)nc3c(c(=O)c4ccccc4n3C)c2=O)cc1`?
PP1 counter: 16*; Apaf1 inhib: 31; PP5 primary: 0; GSTO1 counter: 0; TDP2 inh: 2

Results for CCOc1ccccc1N1CCN(C(=O)c2ccccc2)CC1 ?
PP1 counter: -2; Apaf1 inhib: 7; PP5 primary: 3; GSTO1 counter: 10; TDP2 inh: -5

How did O=C(CCl)N(c1ccccc1)C1CCCCC1 do in these assays?
PP1 counter: -5; Apaf1 inhib: 6; PP5 primary: -1; GSTO1 counter: 67*; TDP2 inh: -8

Results for Cc1cccc(C)c1NC(=O)CN(C)C(=O)c1ccccc1SCC(=O)N1CCCC1 ?
PP1 counter: 3; Apaf1 inhib: 42*; PP5 primary: 0; GSTO1 counter: 20; TDP2 inh: -8

How did S=C(c1cn(CCOc2cccc3ccccc23)c2ccccc12)N1CCCC1 do in these assays?
PP1 counter: 24*; Apaf1 inhib: 6; PP5 primary: 2; GSTO1 counter: 0; TDP2 inh: 7

Results for Cc1ccc(NC(=O)CN2C(=O)N/C(=C/c3cccn3-c3ccc(C(=O)O)cc3)C2=O)cc1 ?
PP1 counter: 1; PP5 primary: 3; GSTO1 counter: 37*; TDP2 inh: 16

What do the screens show for `CN(C)c1ccc(C2NC(=O)c3ccccc3N2)cc1` (centres undefined)?
PP1 counter: -15; Apaf1 inhib: 11; PP5 primary: 3; GSTO1 counter: -2; TDP2 inh: 6

How did Cc1ccc2nc(N3C(=O)C(O)=C(C(=O)c4ccco4)C3c3ccc(O)cc3)sc2c1 (centres undefined) do in these assays?
PP1 counter: 15*; Apaf1 inhib: 16; PP5 primary: 3; GSTO1 counter: -4; TDP2 inh: -11

Results for O=C(Cc1cnn(-c2ccccc2)c1)c1ccc(O)c(O)c1O ?
PP1 counter: 4; Apaf1 inhib: 19; PP5 primary: 3; GSTO1 counter: 50*; TDP2 inh: -7

Results for O=c1c2c(nc3cc(-c4ccccc4Cl)[nH]n13)CCS2 ?
PP1 counter: 17*; Apaf1 inhib: 0; PP5 primary: 1; GSTO1 counter: -15; TDP2 inh: 12

Results for Cc1ccccc1NC(=O)Nc1ccc2c(c1)C(=O)N(C)[C@H]1CC[C@H](CC(=O)NCC3CC3)O[C@@H]1CO2 ?
TDP2 inh: -9

Results for O=C(NCCc1c[nH]c2ccccc12)c1ccc(Sc2ccccc2Cl)c([N+](=O)[O-])c1 ?
TDP2 inh: -7

Results for COC(=O)c1ccc(NC(=O)COc2ccc(C3C(C#N)=C(N)Oc4c3ccc3ccccc43)cc2OC)cc1 (centres undefined) ?
PP1 counter: 16*; Apaf1 inhib: 8; PP5 primary: 3; GSTO1 counter: -33; TDP2 inh: -8

What do the screens show for `COC(=O)c1sc(N2C(=O)C(O)=C(C(=O)c3ccc(C)o3)C2c2ccco2)nc1C` (centres undefined)?
PP1 counter: 1; Apaf1 inhib: 13; PP5 primary: 6; GSTO1 counter: 2; TDP2 inh: 11

Results for O=C(NCc1ccco1)c1nc2c(nnn2Cc2ccccc2Cl)c(=O)[nH]1 ?
PP1 counter: 9; Apaf1 inhib: -12; PP5 primary: 2; GSTO1 counter: -5; TDP2 inh: 1

Results for O=C(Nc1cccc(Cl)c1)OC1CCC12CCC(c1ccccc1)CC2 (centres undefined) ?
TDP2 inh: 5

What do the screens show for `O=c1/c(=C/c2ccccn2)sc2nc3ccccc3n12`?
PP1 counter: 5; Apaf1 inhib: 7; PP5 primary: 2; GSTO1 counter: 5; TDP2 inh: 8

Screening data from PubChem.
